Reference: ChEMBL document CHEMBL2176911 (J Med Chem, 2012)
The source made the active and inactive calls. No cut-off for these calls is given here.

Columns and labels:
Mus musculus = species on record: Mus musculus; experiment: Binding affinity to GSK3beta2 in mouse brain homogenate by Western blot analysis; assay type: tissue-based
How it was run: (§1)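 Bead pull-down from HT22 cell or mouse brain extracts, with ethanolamine beads lacking ligand as control. Specificity was tested by adding excess free inhibitor to the extracts before binding.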

[1] = biological target: Glycogen synthase kinase-3 alpha (Mus musculus) (UniProt Q2NL51); experiment: Binding affinity to GSK3alpha in mouse HT22 cell lysate by Western blot analysis; assay type: cell-free; conditions: HT-22; how it was run: as §1
[2] = Inhibition of starfish CDK1/cyclin B using histone H1 as substrate and [gamma33P]ATP after 30 mins by scintillation counting; parameters: species or system Asteroidea
How it was run: (§2)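 Panel of purified kinases (recombinant from several species plus native enzymes), each assayed radiometrically over a range of inhibitor concentrations; IC50 in μM calculated from the dose-response curves.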

HT-22 [3] = experiment: Binding affinity to GSK3beta1 in mouse HT22 cell lysate by Western blot analysis; assay type: cell-free; how it was run: as §1
Casein kinase II = Casein kinase II (Homo sapiens, UniProt P19784+P67870+P68400); experiment: Inhibition of human recombinant CK2 using RRREDEESDDEE as substrate and [gamma33P]ATP after 30 mins by scintillation counting; assay type: protein-complex assay
How it was run: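 Purified recombinant kinase from a 26-enzyme panel, with inhibitor tested at various concentrations. IC50 in μM calculated from dose–response curves.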

[4] = biological target: Dual specificity protein kinase CLK3 (Mus musculus, UniProt O35492); experiment: Inhibition of mouse recombinant GST-tagged CLK3 expressed in Escherichia coli using GRSRSRSRSRSR as substrate and [gamma33P]ATP after 30 mins by scintillation counting; how it was run: as §2
Chain of Dual specificity protein kinase CLK3 (O35492 whole entry): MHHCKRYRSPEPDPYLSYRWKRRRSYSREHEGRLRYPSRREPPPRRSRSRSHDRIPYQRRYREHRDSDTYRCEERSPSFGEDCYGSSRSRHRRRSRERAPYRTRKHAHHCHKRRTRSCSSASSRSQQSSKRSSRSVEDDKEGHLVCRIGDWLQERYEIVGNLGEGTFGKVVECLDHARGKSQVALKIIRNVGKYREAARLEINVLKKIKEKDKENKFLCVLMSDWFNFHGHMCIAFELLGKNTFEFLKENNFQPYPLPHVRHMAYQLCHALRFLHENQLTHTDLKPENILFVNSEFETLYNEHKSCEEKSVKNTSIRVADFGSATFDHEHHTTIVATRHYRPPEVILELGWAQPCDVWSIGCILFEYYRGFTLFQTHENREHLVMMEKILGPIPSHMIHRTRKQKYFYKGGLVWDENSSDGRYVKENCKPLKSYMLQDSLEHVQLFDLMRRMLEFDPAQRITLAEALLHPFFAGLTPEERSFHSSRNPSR

[5] = biological target: T1, Dual specificity tyrosine-phosphorylation-regulated kinase 4 (Homo sapiens, UniProt Q9NR20); experiment: Inhibition of human recombinant GST-tagged DYRK4 expressed in Escherichia coli using GRSRSRSRSRSR as substrate and [gamma33P]ATP after 30 mins by scintillation counting
T1 sequence (Q9NR20 whole entry): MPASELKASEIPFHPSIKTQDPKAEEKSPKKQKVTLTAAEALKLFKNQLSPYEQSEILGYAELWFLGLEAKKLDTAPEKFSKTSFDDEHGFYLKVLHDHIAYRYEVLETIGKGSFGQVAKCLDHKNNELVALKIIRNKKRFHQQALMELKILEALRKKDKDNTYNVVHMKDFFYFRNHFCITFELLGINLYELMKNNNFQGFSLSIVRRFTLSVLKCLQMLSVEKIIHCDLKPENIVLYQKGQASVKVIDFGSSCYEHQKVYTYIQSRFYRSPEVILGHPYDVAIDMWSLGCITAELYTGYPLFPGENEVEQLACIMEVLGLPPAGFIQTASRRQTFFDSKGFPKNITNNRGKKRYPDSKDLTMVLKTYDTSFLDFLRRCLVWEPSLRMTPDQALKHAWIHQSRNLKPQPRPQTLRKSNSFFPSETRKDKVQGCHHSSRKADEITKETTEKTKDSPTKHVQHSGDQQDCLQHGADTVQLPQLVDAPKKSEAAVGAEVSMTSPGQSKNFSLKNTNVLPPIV

[6] = biological target: Homeodomain-interacting protein kinase 2 (Homo sapiens) (UniProt Q9H2X6); experiment: Inhibition of human recombinant GST-tagged HIPK2 expressed in Escherichia coli at 1 uM after 30 mins
Chain of Homeodomain-interacting protein kinase 2 (Homo sapiens) (Q9H2X6 whole entry, looked up): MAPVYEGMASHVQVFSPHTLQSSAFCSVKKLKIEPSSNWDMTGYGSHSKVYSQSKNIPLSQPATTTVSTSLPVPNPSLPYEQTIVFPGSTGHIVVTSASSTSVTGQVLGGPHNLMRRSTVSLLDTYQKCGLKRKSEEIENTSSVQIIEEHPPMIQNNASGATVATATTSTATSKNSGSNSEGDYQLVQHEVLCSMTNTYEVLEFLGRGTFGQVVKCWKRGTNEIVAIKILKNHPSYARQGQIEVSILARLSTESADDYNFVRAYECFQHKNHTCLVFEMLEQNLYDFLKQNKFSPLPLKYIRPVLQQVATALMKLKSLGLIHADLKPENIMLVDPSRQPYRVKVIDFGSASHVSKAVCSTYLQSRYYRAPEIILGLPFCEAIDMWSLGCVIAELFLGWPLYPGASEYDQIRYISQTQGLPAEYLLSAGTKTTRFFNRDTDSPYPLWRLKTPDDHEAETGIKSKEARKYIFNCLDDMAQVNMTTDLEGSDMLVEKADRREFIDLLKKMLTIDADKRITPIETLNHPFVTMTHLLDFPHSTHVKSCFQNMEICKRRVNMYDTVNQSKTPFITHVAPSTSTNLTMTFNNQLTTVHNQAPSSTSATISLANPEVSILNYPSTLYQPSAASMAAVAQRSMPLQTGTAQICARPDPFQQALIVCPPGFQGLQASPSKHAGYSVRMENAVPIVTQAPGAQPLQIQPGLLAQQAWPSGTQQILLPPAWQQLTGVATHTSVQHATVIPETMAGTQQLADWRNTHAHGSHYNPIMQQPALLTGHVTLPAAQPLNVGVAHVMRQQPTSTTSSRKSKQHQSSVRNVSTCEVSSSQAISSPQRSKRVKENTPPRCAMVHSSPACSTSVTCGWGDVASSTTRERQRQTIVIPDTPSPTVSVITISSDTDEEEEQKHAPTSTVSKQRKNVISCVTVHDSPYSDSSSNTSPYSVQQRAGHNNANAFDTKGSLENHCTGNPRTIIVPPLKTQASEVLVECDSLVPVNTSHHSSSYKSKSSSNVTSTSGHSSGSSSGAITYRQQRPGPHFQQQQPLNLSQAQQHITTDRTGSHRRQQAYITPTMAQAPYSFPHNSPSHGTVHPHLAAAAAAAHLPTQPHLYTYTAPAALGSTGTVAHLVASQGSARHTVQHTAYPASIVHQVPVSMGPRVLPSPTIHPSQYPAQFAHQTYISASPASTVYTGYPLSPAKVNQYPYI

[7] = Inhibition of CK2 at 10 uM after 30 mins
[8] = biological target: Serine/threonine-protein kinase TAO1 (Homo sapiens, UniProt Q7L7X3); experiment: Binding affinity to TAOK1
[9] = biological target: Mitogen-activated protein kinase 1 (Rattus norvegicus, UniProt P63086); experiment: Inhibition of rat recombinant ERK2 using Ets1 as substrate and [gamma33P]ATP as substrate after 30 mins by scintillation counting; how it was run: as §2
[10] = biological target: Homeodomain-interacting protein kinase 1 (Homo sapiens, UniProt Q86Z02); experiment: Binding affinity to HIPK1
Chain of Homeodomain-interacting protein kinase 1 (Q86Z02 whole entry): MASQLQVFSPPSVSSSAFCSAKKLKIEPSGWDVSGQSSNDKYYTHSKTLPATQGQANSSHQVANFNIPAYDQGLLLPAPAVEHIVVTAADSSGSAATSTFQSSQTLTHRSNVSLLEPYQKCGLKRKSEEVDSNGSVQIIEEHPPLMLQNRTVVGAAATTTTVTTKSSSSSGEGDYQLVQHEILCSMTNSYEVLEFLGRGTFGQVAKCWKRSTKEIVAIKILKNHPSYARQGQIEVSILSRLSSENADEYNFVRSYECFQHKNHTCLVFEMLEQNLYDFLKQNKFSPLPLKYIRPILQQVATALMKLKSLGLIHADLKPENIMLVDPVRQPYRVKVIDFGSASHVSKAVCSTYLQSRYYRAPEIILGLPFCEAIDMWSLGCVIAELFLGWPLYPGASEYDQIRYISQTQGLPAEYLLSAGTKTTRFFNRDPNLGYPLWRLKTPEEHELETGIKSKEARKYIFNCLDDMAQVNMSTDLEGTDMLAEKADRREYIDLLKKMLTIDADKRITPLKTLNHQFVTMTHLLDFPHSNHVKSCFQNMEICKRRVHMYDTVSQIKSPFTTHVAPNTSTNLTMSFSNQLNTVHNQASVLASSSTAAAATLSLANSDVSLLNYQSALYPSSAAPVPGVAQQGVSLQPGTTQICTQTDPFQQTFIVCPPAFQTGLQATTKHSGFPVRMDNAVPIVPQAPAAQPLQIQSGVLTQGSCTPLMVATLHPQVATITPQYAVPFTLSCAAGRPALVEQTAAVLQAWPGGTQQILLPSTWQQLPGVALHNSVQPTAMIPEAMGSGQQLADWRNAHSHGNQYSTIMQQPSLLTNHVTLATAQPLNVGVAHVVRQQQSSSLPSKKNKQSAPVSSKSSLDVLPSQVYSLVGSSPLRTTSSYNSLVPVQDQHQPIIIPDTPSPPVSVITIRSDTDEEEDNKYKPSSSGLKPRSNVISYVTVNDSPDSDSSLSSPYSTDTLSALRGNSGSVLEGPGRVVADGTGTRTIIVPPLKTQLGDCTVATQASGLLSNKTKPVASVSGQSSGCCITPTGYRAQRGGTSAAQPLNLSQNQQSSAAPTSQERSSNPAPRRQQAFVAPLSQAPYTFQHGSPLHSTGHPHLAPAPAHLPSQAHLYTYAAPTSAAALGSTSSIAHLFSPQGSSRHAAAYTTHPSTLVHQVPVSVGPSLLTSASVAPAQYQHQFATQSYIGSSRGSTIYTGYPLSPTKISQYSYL

HT-22 [11] = experiment: Downregulation of DYRK1A expression in mouse HT22 cells after 4 hrs by Western blot analysis; assay type: functional, cell-based
Protein VAC14 homolog = Protein VAC14 homolog (Mus musculus, UniProt Q80WQ2); experiment: Binding affinity to VAC14 in mouse brain homogenate after 3 hrs by competition affinity chromatographic analysis; assay type: tissue-based
Chain of Protein VAC14 homolog (Q80WQ2 whole entry): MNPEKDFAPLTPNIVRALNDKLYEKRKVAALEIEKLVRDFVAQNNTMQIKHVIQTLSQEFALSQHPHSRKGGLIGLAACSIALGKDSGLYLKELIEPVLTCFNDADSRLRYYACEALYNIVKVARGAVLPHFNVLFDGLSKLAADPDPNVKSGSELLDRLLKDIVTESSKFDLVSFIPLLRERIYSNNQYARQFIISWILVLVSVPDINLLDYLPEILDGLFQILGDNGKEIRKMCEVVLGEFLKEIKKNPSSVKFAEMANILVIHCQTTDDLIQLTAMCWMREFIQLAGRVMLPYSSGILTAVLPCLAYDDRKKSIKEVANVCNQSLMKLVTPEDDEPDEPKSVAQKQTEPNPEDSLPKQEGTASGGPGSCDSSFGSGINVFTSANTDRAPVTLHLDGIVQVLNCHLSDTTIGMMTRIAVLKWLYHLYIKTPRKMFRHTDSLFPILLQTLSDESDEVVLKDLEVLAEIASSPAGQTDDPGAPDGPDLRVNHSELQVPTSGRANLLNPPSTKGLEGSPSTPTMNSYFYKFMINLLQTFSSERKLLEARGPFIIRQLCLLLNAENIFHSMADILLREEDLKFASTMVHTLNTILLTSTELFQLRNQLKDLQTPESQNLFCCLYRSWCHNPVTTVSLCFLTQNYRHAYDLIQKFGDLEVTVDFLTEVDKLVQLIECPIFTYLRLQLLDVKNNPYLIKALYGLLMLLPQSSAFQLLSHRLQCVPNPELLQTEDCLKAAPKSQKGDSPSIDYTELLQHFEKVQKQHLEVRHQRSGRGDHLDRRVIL
How it was run: (§3)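 Mouse brain lysate applied to a KinAffinity matrix of mixed immobilized broad-spectrum kinase inhibitors at highest loading density, with increasing concentrations of free inhibitor added. […] Separate titrations of the immobilized ligands gave BC50 values.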

[12] = biological target: Casein kinase II subunit alpha (Mus musculus) (UniProt Q60737); experiment: Binding affinity to CK2 alpha subunit in mouse HT22 cell lysate by Western blot analysis; assay type: cell-free; conditions: HT-22; how it was run: as §1
Chain of Casein kinase II subunit alpha (Mus musculus) (Q60737 whole entry): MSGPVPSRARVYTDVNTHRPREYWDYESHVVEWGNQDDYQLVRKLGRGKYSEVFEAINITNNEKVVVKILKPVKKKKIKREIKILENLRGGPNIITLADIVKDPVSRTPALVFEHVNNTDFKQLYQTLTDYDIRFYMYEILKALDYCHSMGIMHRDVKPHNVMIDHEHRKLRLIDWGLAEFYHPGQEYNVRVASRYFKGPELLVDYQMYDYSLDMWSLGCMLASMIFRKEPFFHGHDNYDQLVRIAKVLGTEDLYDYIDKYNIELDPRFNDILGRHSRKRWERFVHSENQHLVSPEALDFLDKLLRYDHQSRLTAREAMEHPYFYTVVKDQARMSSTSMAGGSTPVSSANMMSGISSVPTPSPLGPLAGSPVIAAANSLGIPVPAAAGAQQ

Brain = experiment: Toxicity against CD Sprague-Dawley rat brain expressing human APP at 0.03 to 3 uM after 3 hrs by fluorescence microscopic analysis; assay type: tissue-based; conditions: in vivo
[13] = biological target: STE20-like serine/threonine-protein kinase (Mus musculus, UniProt O54988); experiment: Binding affinity to SLK1 in mouse brain homogenate after 3 hrs by competition affinity chromatographic analysis; assay type: tissue-based; how it was run: as §3
[14] = biological target: Casein kinase II subunit beta (Mus musculus, UniProt P67871); experiment: Binding affinity to […] in mouse brain homogenate after 3 hrs by competition affinity chromatographic analysis; assay type: tissue-based; how it was run: as §3
Chain of Casein kinase II subunit beta (P67871 whole entry): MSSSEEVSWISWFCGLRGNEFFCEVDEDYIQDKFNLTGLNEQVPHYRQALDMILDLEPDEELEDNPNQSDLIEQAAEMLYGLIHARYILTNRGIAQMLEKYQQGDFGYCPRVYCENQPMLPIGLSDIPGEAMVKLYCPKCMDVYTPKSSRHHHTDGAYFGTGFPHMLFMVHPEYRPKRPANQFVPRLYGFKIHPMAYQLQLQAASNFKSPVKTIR

[15] = biological target: Dual specificity tyrosine-phosphorylation-regulated kinase 1A (Rattus norvegicus, UniProt Q63470); experiment: Inhibition of rat DYRK1A isolated from brain using KKISGRLSPIMTEQ as substrate and [gamma33P]ATP after 30 mins by scintillation counting
[16] = biological target: Casein kinase II subunit beta (Mus musculus) (UniProt P67871); experiment: Binding affinity to CK2 beta subunit in mouse HT22 cell lysate by Western blot analysis; assay type: cell-free; conditions: HT-22; how it was run: as §1
Chain of Casein kinase II subunit beta (Mus musculus) (P67871 whole entry): as above

[17] = biological target: Glycogen synthase kinase-3 alpha (Homo sapiens, UniProt P49840); experiment: Inhibition of human recombinant GSK3alpha expressed in insect cells using YRRAAVPPSPSLSRHSSPHQ-phosphoS-EDEEE as substrate and [gamma33P]ATP after 30 mins by scintillation counting
[18] = biological target: Casein kinase II subunit beta (Mus musculus) (UniProt P67871); experiment: Binding affinity to CK2 beta subunit in mouse brain homogenate by Western blot analysis; assay type: tissue-based; how it was run: as §1
[19] = biological target: Dual specificity tyrosine-phosphorylation-regulated kinase 1A (Mus musculus) (UniProt Q61214); experiment: Binding affinity to DYRK1A in mouse brain homogenate by Western blot analysis; assay type: tissue-based; how it was run: as §1
HT-22 [20] = experiment: Inhibition of GSK3-mediated […] phosphorylation in mouse HT22 cells at 0.01 to 10 uM after 24 hrs by Western blot analysis in presence of MG132; assay type: cell-based
[21] = biological target: Casein kinase II subunit alpha' (Mus musculus) (UniProt O54833); experiment: Binding affinity to CK2 alpha' subunit in mouse HT22 cell lysate by Western blot analysis; assay type: cell-free; conditions: HT-22; how it was run: as §1
[22] = biological target: Dual specificity tyrosine-phosphorylation-regulated kinase 1A (Homo sapiens) (UniProt Q13627); experiment: Inhibition of human recombinant GST-tagged DYRK1A expressed in Escherichia coli using KKISGRLSPIMTEQ as substrate at 1 uM after 30 mins
[23] = biological target: Casein kinase II subunit alpha (Mus musculus) (UniProt Q60737); experiment: Binding affinity to CK2 alpha subunit in mouse brain homogenate by Western blot analysis; assay type: tissue-based; how it was run: as §1
[24] = biological target: Dual specificity protein kinase CLK2 (Mus musculus, UniProt O35491); experiment: Inhibition of mouse recombinant GST-tagged CLK2 expressed in Escherichia coli using GRSRSRSRSRSR as substrate and [gamma33P]ATP after 30 mins by scintillation counting; how it was run: as §2
Chain of Dual specificity protein kinase CLK2 (O35491 whole entry): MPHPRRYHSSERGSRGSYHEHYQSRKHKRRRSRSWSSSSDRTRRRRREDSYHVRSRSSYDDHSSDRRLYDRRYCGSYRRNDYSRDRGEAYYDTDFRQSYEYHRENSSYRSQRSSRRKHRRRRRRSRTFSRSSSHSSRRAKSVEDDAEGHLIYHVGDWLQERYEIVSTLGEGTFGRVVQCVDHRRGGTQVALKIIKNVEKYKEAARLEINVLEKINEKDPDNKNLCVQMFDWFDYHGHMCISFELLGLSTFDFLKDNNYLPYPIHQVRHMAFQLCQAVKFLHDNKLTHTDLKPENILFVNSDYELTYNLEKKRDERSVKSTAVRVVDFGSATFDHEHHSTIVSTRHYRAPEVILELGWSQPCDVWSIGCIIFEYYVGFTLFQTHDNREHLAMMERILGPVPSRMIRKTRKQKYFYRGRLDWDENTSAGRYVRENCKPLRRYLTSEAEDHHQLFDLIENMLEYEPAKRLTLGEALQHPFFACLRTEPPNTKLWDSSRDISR

[25] = biological target: Interleukin-1 receptor-associated kinase 1 (Homo sapiens, UniProt P51617); experiment: Binding affinity to IRAK1

Compound: O=C1NC(Nc2ccccc2)=N/C1=C\c1ccc2c(c1)OCO2
- Activity (Mus musculus): Active
- Activity [1]: Active
- IC50 [2]: > 30000 nM
- Activity (HT-22 [3]): Active
- IC50 (Casein kinase II): 320 nM
- IC50 [4]: > 10000 nM
- IC50 [5]: 520 nM
- inhibition [6]: Active
- inhibition [7]: Active
- Kd [8]: 1700 nM
- IC50 [9]: > 30000 nM
- Kd [10]: 320 nM
- Activity (HT-22 [11]): inactive
- Kd(free) (Protein VAC14 homolog): 15265 nM
- Activity [12]: Active
- Activity (Brain): Non-toxic
- Kd(free) [13]: 21 nM
- Kd(free) [14]: 382 nM
- IC50 [15]: 10 nM
- Activity [16]: Active
- IC50 [17]: 210 nM
- Activity [18]: Active
- Activity [19]: Active
- inhibition (HT-22 [20]): inactive
- Activity [21]: Active
- inhibition [22]: Active
- Activity [23]: Active
- IC50 [24]: 720 nM
- Kd [25]: 930 nM
